An excerpt weighted towards active compounds, which were near 2% of everything screened.
PKA-R1A act: activators of PKA-R1A complex. PKA-R1A dissociation, Cy5-IP20 fluorescence polarization; scaled: DMSO 0%, 113 µM cGMP 100%. activation, % at 11.4 µM. 340,000 compounds, 0.083% hits. AID 504707;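 active means percent activation above the mean of all tested compounds plus 3 SD, cut at about 19% in these data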;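 further: higher means more PKAc released from R1A so a rise in polarization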
dFosB act: enhances mouse delta FosB homodimer DNA binding | activation, % at 25 µM | purified delta FosB, TAMRA-CDK5 oligo fluorescence polarization; percent of positive-control signal above neutral wells | 340,000 compounds, 0.99% hits | AID 493131;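 active means mean activation above about 17%, with every replicate also reaching it, limit read from the data, passing the limit was not always enough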
PKA-R2B activ: PKA-R2B complex activation; 340,000 compounds, 0.079% hits; P22694+P31323; PKA-R2B holoenzyme dissociation, Cy5-IP20 fluorescence polarization; R2B truncated from residue 108, S112A mutant; 0% DMSO only, 100% 113 µM cGMP; activation, % at 11.4 µM;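 active means activation above a cutoff set at the mean over all compounds plus 3 SD, cut at about 18% in these data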;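 further: higher means more holoenzyme dissociation and a rise in polarization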
Target sequence (P31323 whole entry, looked up, other chains not shown, the tested form may be a part): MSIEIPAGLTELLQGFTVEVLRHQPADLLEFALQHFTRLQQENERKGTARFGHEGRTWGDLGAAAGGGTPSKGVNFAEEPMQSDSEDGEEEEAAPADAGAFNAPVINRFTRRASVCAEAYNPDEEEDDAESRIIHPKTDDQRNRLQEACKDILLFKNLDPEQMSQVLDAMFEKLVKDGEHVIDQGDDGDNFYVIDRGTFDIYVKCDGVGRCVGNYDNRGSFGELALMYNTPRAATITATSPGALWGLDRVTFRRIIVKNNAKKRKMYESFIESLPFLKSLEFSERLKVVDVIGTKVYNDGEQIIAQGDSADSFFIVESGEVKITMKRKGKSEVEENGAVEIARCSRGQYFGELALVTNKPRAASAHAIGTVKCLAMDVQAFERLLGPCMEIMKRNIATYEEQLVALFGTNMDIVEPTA
CAL PDZ FP-1: human CAL PDZ-peptide interaction inhibition | inhibition, % at 20 µM | AID 504414 | 330,000 compounds, 0.02% hits | purified CAL PDZ, TMR-peptide fluorescence polarization, 1 h;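 active means highest replicate inhibition of at least 40%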
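Material: tagged CAL PDZ protein CerCALP, purified; buffer or medium: sodium phosphate/NaCl buffer pH 7.4 with TCEP, IgG, Thesit; also added: fluorescent TMR peptide probe; schedule: 1 h incubation at room temperature before polarization reading; technique: fluorescence polarization from S- and P-plane intensities, G-factor corrected; control set: unlabelled peptide and DMSO controls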
CAL PDZ FP-2: blocks peptide binding to the human CAL PDZ domain; 300,000 compounds, 0.92% hits; purified CAL PDZ, TMR-peptide fluorescence polarization, 1 h; AID 602252; Q9HD26; inhibition, % at 24.9 µM;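 active means mean inhibition of at least 30% with at least half of replicates also reaching 30%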
NTR1 ag: activates human neurotensin receptor 1; P30989; NTR1-U2OS beta-arrestin-GFP spot imaging, agonist mode; activation, % at 20 µM; 330,000 compounds, 0.17% hits; AID 493036;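 active means activation at or above 40% of the spot to cytoplasm intensity ratio, with at least 20 cells analyzed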
Of the large screens only hits and unclear results are named; the others gave an inactive call.

CCOc1ccc(NC(=O)CCC(=O)NNC(=O)COc2ccc(C)cc2)cc1	none (no result: CAL PDZ FP-1)
CC(C)c1nnc(NC(=O)CCC(=O)NCc2ccccc2Cl)s1	none
Cc1ccccc1NC(=O)CN1C(=O)CSc2ccccc21	CAL PDZ FP-2 38
O=c1[nH]c2nc(Cl)nc(Cl)c2[nH]1	CAL PDZ FP-2 81 (no result: NTR1 ag)
Cc1ccc(S(=O)(=O)Nc2cccc3cccnc23)cc1	CAL PDZ FP-2 42
CCc1nc2ccccc2n1CC(O)COCC1CC=CCC1 (centres undefined)	CAL PDZ FP-2 43
CC(C)(C)OC(=O)N1CCC(C(=O)Nc2ccc(C(=O)N3CCCCC3)cc2)CC1	none (no result: NTR1 ag)
C=CCn1cnnc1SCC(=O)Nc1cccnc1Cl	none (no result: PKA-R1A act, dFosB act, PKA-R2B activ, CAL PDZ FP-1, CAL PDZ FP-2)
CCN(C(=O)CCCC(=O)N(CC)c1ccccc1)c1ccccc1	CAL PDZ FP-2 63
CC(=O)Nc1ccc(/C=N/OCC(=O)Nc2ccc(C)cc2)cc1	none
Cc1n[nH]c(C)c1S(=O)(=O)N(CC(=O)N1CCc2ccccc21)c1ccc(C(C)C)cc1	dFosB act 50.1
CC1CCN(CCCN2C(=O)C3C(C(=O)Nc4ccc(Cl)cc4)C4C=CC3(O4)C2C(=O)NC2CCCCC2)CC1 (centres undefined)	none
CC1CCN(CCCn2c(=S)[nH]c3c(sc4ccc([N+](=O)[O-])cc43)c2=O)CC1	none
COc1ccc(-c2nnc(CSc3nnc(-c4ccncc4)n3C3CCCCC3)o2)cc1OC	none
c1ccc2c(-c3nnc(SCc4cn5ccccc5n4)o3)c[nH]c2c1	none
COCCNc1nnc(SCC(=O)NC2CCCCC2)s1	none (no result: CAL PDZ FP-2, NTR1 ag)
Cc1ccc2nc(-c3ccc(NC(=O)COC(=O)c4ccc([N+](=O)[O-])o4)cc3)sc2c1	none
N#C/C(=C/c1ccc(O)c(O)c1)c1nc2ccccc2[nH]1	CAL PDZ FP-2 114.5
Cc1sc(NC(=O)CN(CCc2ccccc2)C(=O)C2CC2)c(C(N)=O)c1C	none (no result: CAL PDZ FP-2)
O=C(N/N=C/c1ccco1)c1cc2ccccc2o1	none
COc1ccc2cc3c(N)nn(C(=O)C4CCC(C(C)(C)C)CC4)c3nc2c1 (centres undefined)	NTR1 ag 42
CSc1nnc(-c2ccc(S(=O)(=O)N3CCCC3)cc2)n1C	none
COc1cccc(Cn2nc3c4cc(F)ccc4n(Cc4ccc(F)cc4)cc-3c2=O)c1	none
N/C(=N\O)c1ccc(NC(=O)c2ccc(Br)o2)cc1	CAL PDZ FP-2 67.4
Cc1n[nH]c(C)c1Sc1ccccc1N=Cc1cc(Cl)cc([N+](=O)[O-])c1O	dFosB act 51
COc1cc2ccccc2cc1C(=O)N/N=C/c1cccnc1	none
CNc1c(-n2cc(C(=O)OC)c(C(=O)OC)c2C(=O)OC)c(=O)n(C)c(=O)n1C	none
Cc1ccc(Nc2nc(N)c3ccccc3n2)cc1Cl	dFosB act 28.3
Cc1ccc(S(=O)(=O)Nc2ccc(-c3ccc4nncn4n3)cc2)cc1	none
Cc1ccc2nc(NC(=O)c3cccs3)sc2c1	none
O=C1C=C(Nc2ccccc2)c2ccccc2C1=O	none
COc1ccc(NC(=O)CN(C)C(=O)Cc2n[nH]c(=O)c3ccccc23)cc1	CAL PDZ FP-2 31
COc1cccc(/C=C2\SC(=S)N(CCCC(=O)N3CCCCC3CCO)C2=O)c1 (centres undefined)	CAL PDZ FP-2 88.0
O=C(NN1C(=O)/C(=C/c2ccc(O)c(O)c2)SC1=S)c1ccccc1	none
COc1cc2nc(SCc3ccc(C(F)(F)F)cc3)n(Cc3cccs3)c(=N)c2cc1OC	none
C=CCNCCOCCOc1ccc(C)cc1Br	CAL PDZ FP-2 31.9
Cc1nn(C)c(C)c1NC(=S)Nc1ccc(S(=O)(=O)Nc2ncccn2)cc1	CAL PDZ FP-2 39.1
COc1ccc(CNC(=O)CN2C(=O)NC(C)(c3cccc4ccccc34)C2=O)cc1OC (centres undefined)	CAL PDZ FP-2 41
CC[C@@H]1C(=O)[C@H](Cc2ccccc2)[C@H]2CCCC(=O)N3CC[C@@H]1[C@@H]23	none (no result: NTR1 ag)
CN(Cc1cnccn1)Cc1nc(Cc2ccccc2F)no1	CAL PDZ FP-2 56.4
COc1ccc(C(=O)NCC(=O)OCC(=O)NCc2ccco2)cc1	CAL PDZ FP-2 43
CN(c1ccccc1)S(=O)(=O)c1cccc2ccccc12	none
CCN1CCN(c2ncnc3c2cnn3-c2ccccc2)CC1	none (no result: CAL PDZ FP-2)
CCCCN(C(=O)CN1C(=O)C2CCCCC2C1=O)c1c(N)n(CCC)c(=O)[nH]c1=O (centres undefined)	none
COc1ccccc1CN(C)S(=O)(=O)c1cccs1	CAL PDZ FP-2 64
O=C(Nc1ccccc1F)c1ccc(CN2CCc3ccccc3C2)cc1	CAL PDZ FP-2 132.5 (no result: CAL PDZ FP-1)
COc1cccc(NC(=O)COC(=O)CCC2CCCC2)c1	none (no result: CAL PDZ FP-2)
O=C(OCC(=O)N1CCCc2ccccc21)c1cc(S(=O)(=O)N2CCOCC2)ccc1O	CAL PDZ FP-2 65
COc1cccc(C(=O)NCCS(=O)(=O)NC2CCCC2)c1	none
CCOc1ccc(NS(=O)(=O)c2ccc(NC(=O)c3ccccn3)cc2)cc1	none (no result: CAL PDZ FP-2)
Cc1cccc(NC(=O)c2nc[nH]c2C(=O)N[C@@H](C)C(=O)OC(C)(C)C)c1	none
O=C(COC(=O)c1ccccn1)Nc1ccc2c(c1)OCCO2	CAL PDZ FP-2 56
O=C(Nc1ccc(NC(=O)c2ccccn2)cc1)C(=O)Nc1ccc2c(c1)OCCO2	dFosB act 19
CC(C)(C)OC(=O)NCCCCCNC(=O)c1[nH]cnc1C(=O)Nc1ccon1	none
COc1ccc(C(=O)C2CCN(C(=O)c3ccc(OC)cc3)CC2)cc1	CAL PDZ FP-2 74
COc1ccc(Nc2ncc(C(=O)N3CCC(C(N)=O)CC3)c3ccccc23)cc1	CAL PDZ FP-2 71
O=C(Nc1ccc(Cl)cc1)Nc1ccc2c(c1)OCO2	none
c1ccc(-c2ccccc2OCCOCCN2CCc3ccccc3C2)cc1	CAL PDZ FP-2 75.3
Cc1cccc(C)c1NC(=O)CCc1nnc2ccc(N3CCCC3)nn12	none
Cc1cc(CNC(=S)Nc2ccc(S(=O)(=O)Nc3ncccn3)cc2)nn1C	none
Cc1c(C(=O)N2CCCCC2)c(S(=O)(=O)NCCc2ccc(S(N)(=O)=O)cc2)c(C)n1C	none
CCOC(=O)c1c(C)[nH]c(C)c1S(=O)(=O)NCc1ccccc1OCC	none
COc1ccc(NC(=O)NNC(=O)COc2ccc3cc(Br)ccc3c2)c(OC)c1	dFosB act 82.2
CC1(C)CC(=O)C(CC(=O)NC2CCCc3ccccc32)C(=O)C1 (centres undefined)	CAL PDZ FP-2 106.3
